Reference: ChEMBL document CHEMBL4049429, “Enantiospecific Recognition at the A2B Adenosine Receptor by Alkyl 2-Cyanoimino-4-substituted-6-methyl-1,2,3,4-tetrahydropyrimidine-5-carboxylates” (J Med Chem, 2017)

Tests used:
Adenosine receptor A2b = molecular target: T1, Adenosine receptor A2b (Homo sapiens, UniProt P29275); assay: Displacement of [3H]DPCPX from human adenosine A2B receptor expressed in HEK293 cell membranes after 30 mins
T1 sequence (P29275 whole entry): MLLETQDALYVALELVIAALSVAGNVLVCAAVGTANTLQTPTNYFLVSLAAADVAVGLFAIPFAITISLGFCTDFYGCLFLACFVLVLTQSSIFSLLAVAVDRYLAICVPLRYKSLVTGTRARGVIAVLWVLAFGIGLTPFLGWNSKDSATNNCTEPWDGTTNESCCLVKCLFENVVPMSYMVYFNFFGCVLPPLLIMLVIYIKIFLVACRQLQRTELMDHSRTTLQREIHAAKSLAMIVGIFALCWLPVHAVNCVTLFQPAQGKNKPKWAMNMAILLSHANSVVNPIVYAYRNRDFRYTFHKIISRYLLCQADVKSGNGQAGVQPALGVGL

[1] = molecular target: Adenosine receptor A2a (Homo sapiens) (UniProt P29274); assay: Displacement of [3H]4-(2-[7-amino-2-(2-furyl)[1,2,4]triazolo[2,3-a][1,3,5]triazin-5-ylamino]ethyl)phenol from human adenosine A2A receptor expressed in human Hela cell membranes at 1 uM after 30 mins
Adenosine receptor A2a (Homo sapiens), sequence (P29274 whole entry): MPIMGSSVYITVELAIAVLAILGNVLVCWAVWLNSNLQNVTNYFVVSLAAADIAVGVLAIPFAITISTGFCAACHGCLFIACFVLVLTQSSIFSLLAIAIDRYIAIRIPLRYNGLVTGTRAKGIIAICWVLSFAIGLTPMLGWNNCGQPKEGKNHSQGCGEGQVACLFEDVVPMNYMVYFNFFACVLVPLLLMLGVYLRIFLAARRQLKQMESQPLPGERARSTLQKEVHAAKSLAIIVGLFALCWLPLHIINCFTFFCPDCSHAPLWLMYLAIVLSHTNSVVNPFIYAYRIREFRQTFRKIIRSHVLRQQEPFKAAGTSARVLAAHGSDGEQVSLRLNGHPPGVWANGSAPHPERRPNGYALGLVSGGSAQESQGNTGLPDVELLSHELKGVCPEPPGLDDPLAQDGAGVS
Summary of the method: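 Membranes from HeLa cells expressing human A2A receptor, labelled with 3 nM radioligand. Nonspecific binding defined with 50 μM NECA. Incubated 25 °C, 30 min. Percent inhibition of specific binding at 1 μM, average of n = 2.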

[2] = molecular target: T2, Adenosine receptor A3 (Homo sapiens) (UniProt P0DMS8); assay: Displacement of [3H]NECA from human adenosine A3 receptor expressed in human Hela cell membranes at 1 uM after 180 mins
T2 sequence (whole entry): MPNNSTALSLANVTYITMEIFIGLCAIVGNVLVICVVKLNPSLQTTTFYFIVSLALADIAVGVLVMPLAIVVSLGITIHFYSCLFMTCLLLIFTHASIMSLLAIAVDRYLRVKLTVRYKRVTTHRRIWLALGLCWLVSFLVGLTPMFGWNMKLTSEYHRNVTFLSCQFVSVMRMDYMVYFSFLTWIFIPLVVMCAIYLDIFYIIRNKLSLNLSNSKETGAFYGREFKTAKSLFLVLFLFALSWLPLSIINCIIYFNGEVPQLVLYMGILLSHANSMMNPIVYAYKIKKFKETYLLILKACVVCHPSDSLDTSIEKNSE
Summary of the method: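 Membranes from HeLa cells expressing human A3 receptor, labelled with 30 nM [3H]NECA. Nonspecific binding defined with 100 μM R-PIA. Incubated 25 °C, 180 min. Percent inhibition of specific binding at 1 μM, average of n = 2.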

[3] = molecular target: T3, Adenosine receptor A1 (Homo sapiens) (UniProt P30542); assay: Displacement of [3H]DPCPX from human adenosine A1 receptor expressed in CHO cell membranes at 1 uM after 60 mins
T3 sequence (whole entry): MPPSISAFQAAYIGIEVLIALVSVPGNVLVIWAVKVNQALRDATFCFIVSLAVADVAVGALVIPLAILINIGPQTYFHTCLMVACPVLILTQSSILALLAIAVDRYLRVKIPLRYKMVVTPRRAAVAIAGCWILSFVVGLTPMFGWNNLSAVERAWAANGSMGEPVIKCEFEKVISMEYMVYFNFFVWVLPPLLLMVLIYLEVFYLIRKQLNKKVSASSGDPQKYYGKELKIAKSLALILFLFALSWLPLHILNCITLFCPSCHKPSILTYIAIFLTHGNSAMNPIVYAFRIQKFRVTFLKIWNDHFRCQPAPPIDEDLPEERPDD
Summary of the method: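 Membranes from CHO cells expressing human A1 receptor, labelled with 2 nM [3H]DPCPX. Nonspecific binding defined with 10 μM R-PIA. Incubated 25 °C, 60 min. Percent inhibition of specific binding at 1 μM, average of n = 2.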

[4] = molecular target: T4, Adenosine receptor A2b (Homo sapiens) (UniProt P29275); assay: Displacement of [3H]DPCPX from human adenosine A2B receptor expressed in HEK293 cell membranes at 1 uM after 30 mins
T4 sequence (whole entry): T1 sequence (P29275 whole entry)
Summary of the method: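 HEK-293 membranes expressing human A2B receptor, labelled with 35 nM [3H]DPCPX. Nonspecific binding with 400 μM NECA. 25 °C, 30 min. Percent inhibition of specific binding at 1 μM, average of n = 2.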

[5] = molecular target: T4, Adenosine receptor A2b (Homo sapiens); assay: Antagonist activity at human adenosine A2B receptor expressed in HEK293 cell […] assessed as inhibition of NECA-stimulated cAMP accumulation preincubated for 15 mins followed by NECA stimulation for 15 mins by enzyme immunoassay; format: functional, cell-based
Summary of the method: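 Whole HEK-293 cells transfected with human A2B receptor, grown at 37 °C, 5% CO2 in EMEM F-12 with 10% FCS and 1% L-glutamine. Washed, then preincubated 15 min at 37 °C in EMEM-F12/25 mM HEPES pH 7.4 with 30 μM rolipram plus test compound. Stimulated with 10 μM NECA for 15 min. Lysed, intracellular cAMP read by enzyme immunoassay at 450 nm. KB derived from IC50 by the Leff and Dougall method. n = 3, each in duplicate.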

SMILES | Ki (Adenosine receptor A2b) [nM] | inhibition [1] [%] | inhibition [2] [%] | inhibition [3] [%] | inhibition [4] [%] | Kb [5] [nM]
CC1=C(C(=O)OC(C)C)[C@@H](c2ccco2)N/C(=N/C#N)N1 | 15.1 | 4 | 4 | 2 | – | –
CC1=C(C(=O)OC(C)C)C(C2CCCC2)NC(=O)N1 (stereo unspecified) | – | 1 | 7 | 1 | 3 | –
CC1=C(C(=O)OC(C)C)C(c2ccccc2)NC(=O)N1 (stereo unspecified) | – | 1 | 2 | 2 | 2 | –
CC1=C(C(=O)OC(C)C)C(c2ccco2)NC(=O)N1 (stereo unspecified) | – | 30 | 1 | 20 | – | –
CCOC(=O)C1=C(C)NC(=O)NC1C1CCCC1 (stereo unspecified) | – | 1 | 18 | 3 | 2 | –
CCOC(=O)C1=C(C)NC(=O)NC1c1ccccc1 (stereo unspecified) | – | 10 | 2 | 1 | 2 | –
CCOC(=O)C1=C(C)NC(=O)NC1c1ccco1 (stereo unspecified) | – | 41 | – | 18 | – | –
CCOC(=O)C1=C(C)NC(=O)NC1c1cccs1 (stereo unspecified) | – | – | 1 | 1 | 44 | –
CCOC(=O)C1=C(C)NC(=O)NC1c1ccoc1 (stereo unspecified) | – | 39 | – | – | – | –
CCOC(=O)C1=C(C)NC(=O)NC1c1ccsc1 (stereo unspecified) | – | 39 | 24 | 22 | – | –
CC1=C(C(=O)OC(C)C)C(c2ccco2)N/C(=N/C#N)N1 (racemic) | 24.3 | 19 | 4 | 21 | – | 116
CCOC(=O)C1=C(C)N/C(=N\C#N)NC1c1ccsc1 (racemic) | 461 | 30 | 23 | 29 | – | –
CCOC(=O)C1=C(C)N/C(=N\C#N)NC1c1ccco1 (racemic) | 900 | 20 | 20 | 27 | – | –
CCOC(=O)C1=C(C)N/C(=N\C#N)NC1C1CCCC1 (racemic) | – | 10 | 4 | 11 | 19 | –

Further lines, results first:

Ki (Adenosine receptor A2b) [nM] | inhibition [1] [%] | inhibition [2] [%] | inhibition [3] [%] | inhibition [4] [%] | Kb [5] [nM] | SMILES
– | – | 1 | – | – | – | CC1=C(C(=O)OC(C)C)C(c2ccsc2)NC(=O)N1 (stereo unspecified)
– | 10 | 1 | 18 | 23 | – | CC1=C(C(=O)OC(C)C)[C@H](c2ccco2)N/C(=N/C#N)N1
102 | 31 | 14 | 28 | – | – | CCOC(=O)C1=C(C)N/C(=N\C#N)NC1c1ccoc1 (racemic)
51 | 33 | 3 | 26 | – | – | CCOC(=O)C1=C(C)N/C(=N\C#N)NC1c1cccs1 (racemic)
349 | 16 | 27 | 31 | – | – | CC1=C(C(=O)OC(C)C)C(c2cccs2)N/C(=N/C#N)N1 (racemic)
59.4 | 25 | 41 | 34 | – | – | CC1=C(C(=O)OC(C)C)C(c2ccoc2)N/C(=N/C#N)N1 (racemic)
647 | 18 | 13 | 11 | – | – | CC1=C(C(=O)OC(C)C)C(c2ccsc2)N/C(=N/C#N)N1 (racemic)
– | 5 | 3 | 3 | 11 | – | CC1=C(C(=O)OC(C)C)C(C2CCCC2)N/C(=N/C#N)N1 (racemic)
– | 12 | 6 | 20 | 32 | – | CC1=C(C(=O)OC(C)C)C(c2ccccc2)N/C(=N/C#N)N1 (racemic)
– | 13 | 13 | 18 | 25 | – | CCOC(=O)C1=C(C)N/C(=N\C#N)NC1c1ccccc1 (racemic)
